Article PMC10337234 (Nature chemical biology, 2023)

Assays:
NONO C145 [1] = target: T1, NONO C145 (Homo sapiens, UniProt Q15233); assay: Cysteine-directed MS-ABPP, engagement of NONO C145 in 22Rv1 cells; assay type: binding; conditions: 1 h
T1 sequence (Q15233 1-471): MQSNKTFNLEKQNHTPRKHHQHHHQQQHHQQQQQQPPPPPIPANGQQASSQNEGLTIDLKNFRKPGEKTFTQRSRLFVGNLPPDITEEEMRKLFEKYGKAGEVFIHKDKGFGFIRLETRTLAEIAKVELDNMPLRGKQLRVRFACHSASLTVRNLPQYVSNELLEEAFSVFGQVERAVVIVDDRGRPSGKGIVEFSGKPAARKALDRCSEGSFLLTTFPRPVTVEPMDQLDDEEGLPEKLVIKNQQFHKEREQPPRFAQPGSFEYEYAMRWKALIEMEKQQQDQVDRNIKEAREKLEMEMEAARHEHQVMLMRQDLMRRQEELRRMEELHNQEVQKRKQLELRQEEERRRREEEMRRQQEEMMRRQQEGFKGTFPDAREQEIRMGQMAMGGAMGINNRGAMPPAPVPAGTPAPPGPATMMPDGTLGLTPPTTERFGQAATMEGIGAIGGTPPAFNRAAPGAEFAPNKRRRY
Procedure, shortened: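 22Rv1 cells were seeded at 2 × 10^6 per 10-cm plate and grown for 48 h. They were treated in situ with 20 μM test compound or DMSO for 1 h, then analysed by cysteine-directed MS-ABPP. Engagement was taken from the DMSO versus compound reactivity ratio, capped at 10 and 0.1. Values are means of three independent experiments, counting cysteines quantified in at least two.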

AR-FL mRNA = assay: QuantiGene assay for AR-FL mRNA expression in 22Rv1 cells; assay type: cell-based; conditions: Homo sapiens, 22Rv1, 6 h, read-out: IC50 for AR-FL transcript suppression
HT1080 cells = assay: Cell growth inhibition assay; assay type: cell-based, human; conditions: HT1080, 4 days, versus (S)-SKBG-1
Procedure, shortened: (§1)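 Cells were seeded at 5,000 per well for 16 h. They were then given 0.1% DMSO or test compound in 0.1% DMSO (threefold dilutions from 50 μM, eight concentrations) until DMSO controls were confluent: 6 d for 22Rv1, 5 d for MCF7, 4 d for HeLa and HT1080. CellTiterGlo was added for 30 min at room temperature and luminescence read. Signals were normalized to DMSO, with four replicate wells per concentration. EC50 came from a four-parameter variable-slope fit.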

NONO C145 [2] = target: T1, NONO C145; assay type: binding
Procedure, shortened: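 HEK293T cells were seeded at 5 × 10^5 overnight and PEI-transfected with FLAG-tagged WT or C145S NONO, or empty vector, for 48 h. Cells were then given test compound or 0.1% DMSO in situ for 2 h, followed by a cysteine-reactive alkyne probe (20 μM, 1 h, 37 °C). Lysates (2 mg ml–1) were click-conjugated to rhodamine/TAMRA-azide and run on SDS-PAGE. The FLAG-NONO band was quantified by in-gel fluorescence. Four independent experiments gave the IC50.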

MCF7 cells = assay: Cell growth inhibition assay; assay type: cell-based, human; conditions: MCF7, 5 days, versus (S)-SKBG-1
Procedure, shortened: as §1

AR-V7 mRNA = assay: QuantiGene assay for AR-V7 mRNA expression in 22Rv1 cells; assay type: cell-based; conditions: Homo sapiens, 22Rv1, 6 h, read-out: IC50 for AR-V7 transcript suppression
22Rv1 cells [3] = assay: Cell growth inhibition assay; assay type: cell-based, human; conditions: 22Rv1, 6 d, versus (S)-SKBG-1
Procedure, shortened: as §1

NONO = target: T2, NONO (Homo sapiens, UniProt Q15233); assay: Immunofluorescence of NONO nuclear foci in 22Rv1 cells; assay type: cell-based; conditions: 20 μM, 1 h to 24 h
T2 sequence (Q15233 1-471): T1 sequence (Q15233 1-471)

HeLa cells = assay: Cell growth inhibition assay; assay type: cell-based, human; conditions: 4 days, versus (S)-SKBG-1
Procedure, shortened: as §1

22Rv1 cells [4] = assay: RNA-seq of sgControl 22Rv1 cells; assay type: cell-based, human; conditions: 20 μM, 4 h, log2 (fold change) < −0.5, Padj < 0.01, versus (S)-SKBG-1 or DMSO

SMILES | engagement of NONO C145 (NONO C145 [1]; 22Rv1 cells, 20 μM) | IC50 (AR-FL mRNA) [µM] | cell growth effect (HT1080 cells) | IC50 (NONO C145 [2]) [µM] | cell growth effect (MCF7 cells) | IC50 (AR-V7 mRNA) [µM] | cell growth effect (22Rv1 cells [3]) | formation of subnuclear foci of NONO (NONO) | cell growth effect (HeLa cells) | number of transcripts substantially and significantly decreased (22Rv1 cells [4]) | inhibition at 20 µM (NONO C145 [1]; read-out: engagement of NONO C145) [%]
COc1ccc(CNC(=O)[C@@H]2CN(C(=O)CCl)CCN2S(=O)(=O)c2ccc(OC)cc2)cc1 [(S)-SKBG-1] | not by the inactive controls | – | – | – | – | – | – | – | – | – | –
COc1ccc(CNC(=O)[C@H]2CN(C(=O)CCl)CCN2S(=O)(=O)c2ccc(OC)cc2)cc1 [(R)-SKBG-1] | – | 2.7 to 5.5 | stereoselective cell growth impairment | 5.7 | stereoselective cell growth impairment | 2.7 to 5.5 | stereoselective cell growth impairment | induced the formation of large subnuclear foci of NONO | stereoselective cell growth impairment | ~ 1,000 transcripts | > 50
